The target in series [1] is Motilin receptor (Oryctolagus cuniculus, UniProt A5A4K8). The series can be described thus: Agonist activity at motilin receptor in rabbit smooth muscle assessed as maximal possible tissue contraction. It counts as functional. The gist of the method: (§1)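 Rabbit smooth muscle contractility assay. EC50 is the concentration giving 50% of the maximal possible contraction. Tachyphylaxis is the % contractile response to an EC90 drug concentration after three cycles of administration and washout.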
Chain of Motilin receptor (A5A4K8 whole entry): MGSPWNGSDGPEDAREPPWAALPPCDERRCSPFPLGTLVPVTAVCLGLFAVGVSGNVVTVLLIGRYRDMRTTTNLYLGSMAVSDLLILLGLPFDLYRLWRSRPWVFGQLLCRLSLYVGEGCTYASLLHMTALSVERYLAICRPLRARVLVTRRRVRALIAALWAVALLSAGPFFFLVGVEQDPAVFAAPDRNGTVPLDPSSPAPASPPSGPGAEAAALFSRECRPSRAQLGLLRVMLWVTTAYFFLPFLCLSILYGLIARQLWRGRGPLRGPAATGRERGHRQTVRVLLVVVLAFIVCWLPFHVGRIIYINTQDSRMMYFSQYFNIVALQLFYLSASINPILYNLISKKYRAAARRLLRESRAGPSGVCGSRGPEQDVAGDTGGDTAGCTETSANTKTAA

Series [2] has as its system Streptococcus pneumoniae. Briefly: Antibacterial activity against erythromycin-sensitive Streptococcus pneumoniae ATCC 6301. Type of series: functional. The gist of the method: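 MIC, the minimal growth inhibitory concentration, was determined in routine screening against the highly erythromycin-sensitive strain Streptococcus pneumoniae ATCC6301.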
For series [3], the target named is T1, hERG (KCNH2) (Homo sapiens, UniProt Q12809). The series can be described thus: Inhibition of human ERG expressed in HEK cells at 30 uM. Type of series: cell-based, HEK293. To be noted: HEK cells expressing human ERG.
T1 sequence (Q12809 whole entry): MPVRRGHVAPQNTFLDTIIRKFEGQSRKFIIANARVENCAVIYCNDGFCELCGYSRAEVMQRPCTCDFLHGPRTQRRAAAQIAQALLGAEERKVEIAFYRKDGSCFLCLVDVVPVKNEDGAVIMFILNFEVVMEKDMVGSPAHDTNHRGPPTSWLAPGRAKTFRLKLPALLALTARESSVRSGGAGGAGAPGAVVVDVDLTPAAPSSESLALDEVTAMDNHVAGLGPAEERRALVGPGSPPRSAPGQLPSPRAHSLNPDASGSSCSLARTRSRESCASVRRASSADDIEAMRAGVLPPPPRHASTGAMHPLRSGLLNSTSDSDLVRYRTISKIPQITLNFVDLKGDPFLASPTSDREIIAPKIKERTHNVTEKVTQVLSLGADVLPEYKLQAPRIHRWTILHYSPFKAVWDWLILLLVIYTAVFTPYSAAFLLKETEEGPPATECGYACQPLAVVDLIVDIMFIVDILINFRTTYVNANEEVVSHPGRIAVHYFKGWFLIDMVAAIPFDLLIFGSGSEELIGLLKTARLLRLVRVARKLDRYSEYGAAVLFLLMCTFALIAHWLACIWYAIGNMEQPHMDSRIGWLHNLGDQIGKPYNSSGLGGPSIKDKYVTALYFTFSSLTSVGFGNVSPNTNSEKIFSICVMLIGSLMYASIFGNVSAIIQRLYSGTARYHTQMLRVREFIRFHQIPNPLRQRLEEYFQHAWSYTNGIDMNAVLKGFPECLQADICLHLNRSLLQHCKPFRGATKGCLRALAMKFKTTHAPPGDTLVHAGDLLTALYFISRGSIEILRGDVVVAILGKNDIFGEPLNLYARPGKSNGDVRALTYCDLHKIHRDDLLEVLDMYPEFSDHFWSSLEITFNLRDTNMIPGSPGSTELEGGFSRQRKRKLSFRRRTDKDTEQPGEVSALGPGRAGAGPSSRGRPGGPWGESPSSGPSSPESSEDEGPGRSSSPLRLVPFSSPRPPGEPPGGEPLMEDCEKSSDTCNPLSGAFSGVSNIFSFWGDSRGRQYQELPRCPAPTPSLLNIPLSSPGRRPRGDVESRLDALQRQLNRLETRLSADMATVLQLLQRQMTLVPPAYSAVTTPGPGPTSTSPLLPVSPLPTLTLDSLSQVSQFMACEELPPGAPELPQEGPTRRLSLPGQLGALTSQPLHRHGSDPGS
For series [4], the target named is T1, hERG (KCNH2). Briefly: Inhibition of human ERG expressed in HEK cells at 300 uM. Type of series: cell-based, HEK293. Particulars: HEK cells expressing human ERG.
Series [5] addresses Motilin receptor (Oryctolagus cuniculus) (UniProt A5A4K8). The series can be described thus: Agonist activity at motilin receptor in rabbit smooth muscle assessed as tachyphylaxis at EC90 concentration after 4th dose. It counts as functional. The gist of the method: as §1

Consider 16 compounds from ChEMBL document CHEMBL1154611 (J Med Chem, 2009).

Molecules are shown by their SMILES. Converted amounts (≈) assume the structure as drawn. Bounds are passed on as bounds.

Chain of Motilin receptor (Oryctolagus cuniculus) (A5A4K8 as listed by the source): as the sequence (A5A4K8 whole entry) above

For `CC[C@H]1OC(=O)[C@H](C)[C@@H](O[C@H]2C[C@@](C)(OC)[C@@H](O)[C@H](C)O2)[C@H](C)[C@@H](O[C@@H]2O[C@H](C)C[C@H](N(C)C(C)C)[C@H]2O)[C@](C)(O)C[C@@H](C)[C@H](OCC(=O)NCC(F)(F)F)[C@H](C)[C@@H](O)[C@]1(C)O`, the EC50 (in general, the midpoint of the concentration-response curve) in series [1] is 160 nM. Further, in series [2], it took 128 µg/mL (≈ 142 µM) to inhibit growth (MIC). For the same compound, the inhibition (usually the change of the read-out against control, counted positive when it falls) at 30 µM in series [3] was found to be 30%. This compound had an inhibition at 300 µM in series [4] of 82%.

In the case of `CC[C@H]1OC(=O)[C@H](C)[C@@H](O[C@H]2C[C@@](C)(OC)[C@@H](O)[C@H](C)O2)[C@H](C)[C@@H](O[C@@H]2O[C@H](C)C[C@H](N(C)C(C)C)[C@H]2O)[C@](C)(O)C[C@@H](C)[C@H](OCC(=O)N(C)C)[C@H](C)[C@@H](O)[C@]1(C)O`, the EC50 in series [1] turned out to be 660 nM. The Activity in series [5] came to 95%. This compound came in with an inhibition at 30 µM in series [3] of 8%. This compound also had an inhibition at 300 µM in series [4] of 29%.

For the compound `CC[C@H]1OC(=O)[C@H](C)[C@@H](O[C@H]2C[C@@](C)(OC)[C@@H](O)[C@H](C)O2)[C@H](C)[C@@H](O[C@@H]2O[C@H](C)C[C@H](N(C)C(C)C)[C@H]2O)[C@](C)(O)C[C@@H](C)[C@H](OCC(=O)NCCOC)[C@H](C)[C@@H](O)[C@]1(C)O`, the EC50 in series [1] was found to be 50 nM. In addition, in series [2], 128 µg/mL (≈ 146 µM) was the least that counted as inhibitory (MIC). In addition, the inhibition at 30 µM in series [3] was determined as 33%. In addition, in series [4], testing at 300 µM gave an inhibition of 93%.

Consider `CC[C@H]1OC(=O)[C@H](C)[C@@H](O[C@H]2C[C@@](C)(OC)CC(C)O2)[C@H](C)[C@@H](O[C@@H]2O[C@H](C)C[C@H](N(C)CC)[C@H]2O)C2(C)CC(C)=C(O2)[C@H](C)[C@@H](O)[C@H]1C` (single isomer, unassigned), for which the EC50 in series [1] was 7 nM. Moreover, the Activity in series [5] is 22%. Besides, in series [2], it took 64 µg/mL (≈ 91.7 µM) to inhibit growth (MIC). In series [4], this compound gave an inhibition at 300 µM of 100%.

On to `CC[C@H]1OC(=O)[C@H](C)[C@@H](O[C@H]2C[C@@](C)(OC)[C@@H](O)[C@H](C)O2)[C@H](C)[C@@H](O[C@@H]2O[C@H](C)C[C@H](N(C)C(C)C)[C@H]2O)[C@](C)(O)C[C@@H](C)[C@H](OCC(=O)NC)[C@H](C)[C@@H](O)[C@H]1C`, for which, in series [1], the 50% effective concentration (EC50) worked out at 90 nM. For the same compound, in series [5], the Activity was determined as 86%. Besides, at 30 µM the inhibition in series [3] was 21%. Besides, in series [4], the inhibition at 300 µM turned out to be 67%.

As for `CC[C@H]1OC(=O)[C@H](C)[C@@H](O[C@H]2C[C@@](C)(OC)[C@@H](O)[C@H](C)O2)[C@H](C)[C@@H](O[C@@H]2O[C@H](C)C[C@H](N(C)C(C)C)[C@H]2O)[C@](C)(O)C[C@@H](C)[C@H](OCCCCCC(=O)NC)[C@H](C)[C@@H](O)[C@]1(C)O`, the 50% effective concentration (EC50) in series [1] came to 150 nM. The MIC – broadly, the lowest concentration found to suppress growth – in series [2] turned out to be 128 µg/mL (≈ 144 µM). In series [3], this compound yielded an inhibition at 30 µM of 13%. In addition, the inhibition at 300 µM in series [4] was found to be 61%.

As to `CC[C@H]1OC(=O)[C@H](C)[C@@H](O[C@H]2C[C@@](C)(OC)[C@@H](O)[C@H](C)O2)[C@H](C)[C@@H](O[C@@H]2O[C@H](C)C[C@H](N(C)C(C)C)[C@H]2O)[C@](C)(O)C[C@@H](C)[C@H](OCC(=O)NCc2ccccc2)[C@H](C)[C@@H](O)[C@]1(C)O`, the EC50 in series [1] is 79 nM. Also, in series [2], 128 µg/mL (≈ 140 µM) was the least that counted as inhibitory (MIC). Besides, testing at 30 µM in series [3] gave an inhibition of 67%. At 300 µM the inhibition in series [4] was 100%.

Consider `CC[C@H]1OC(=O)[C@H](C)[C@@H](O[C@H]2C[C@@](C)(OC)[C@@H](O)[C@H](C)O2)[C@H](C)[C@@H](O[C@@H]2O[C@H](C)C[C@H](N(C)C(C)C)[C@H]2O)[C@](C)(O)C[C@@H](C)[C@H](OCC(=O)NC(C)C)[C@H](C)[C@@H](O)[C@]1(C)O`, for which the concentration for a half-maximal effect (EC50) in series [1] was 140 nM. The compound further registered a minimal inhibitory concentration (MIC) in series [2] of 128 µg/mL (≈ 148 µM). For the same compound, the inhibition at 30 µM in series [3] turned out to be 26%. Further, the inhibition at 300 µM in series [4] worked out at 89%.

With `CC[C@H]1OC(=O)[C@H](C)[C@@H](O[C@H]2C[C@@](C)(OC)[C@@H](O)[C@H](C)O2)[C@H](C)[C@@H](O[C@@H]2O[C@H](C)C[C@H](N(C)C3CCC3)[C@H]2O)[C@](C)(O)C[C@@H](C)[C@H](OCC(=O)NC)[C@H](C)[C@@H](O)[C@]1(C)O`, in series [1], the half-maximal effective concentration (EC50) came out at 510 nM. In series [2], this compound had an MIC of over 128 µg/mL. In addition, in series [3], the inhibition at 30 µM was 12%. Besides, the inhibition at 300 µM in series [4] amounted to 53%.

As to `CC[C@H]1OC(=O)[C@H](C)[C@@H](O[C@H]2C[C@@](C)(OC)[C@@H](O)[C@H](C)O2)[C@H](C)[C@@H](O[C@@H]2O[C@H](C)C[C@H](N(C)C(C)C)[C@H]2O)[C@](C)(O)C[C@@H](C)[C@H](OCCCCC(=O)NC)[C@H](C)[C@@H](O)[C@]1(C)O`, in series [1], the EC50 stood at 270 nM. In addition, the inhibition at 30 µM in series [3] was found to be 3%. The compound further gave an inhibition at 300 µM in series [4] of 45%.

`CC[C@H]1OC(=O)[C@H](C)[C@@H](O[C@H]2C[C@@](C)(OC)[C@@H](O)[C@H](C)O2)[C@H](C)[C@@H](O[C@@H]2O[C@H](C)C[C@H](N(C)C(C)C)[C@H]2O)[C@](C)(O)C[C@@H](C)[C@H](OCC(=O)Nc2ccncn2)[C@H](C)[C@@H](O)[C@]1(C)O`: in series [1], the 50% effective concentration (EC50) stood at 25 nM. Moreover, the Activity in series [5] stood at 63%. Further, testing at 30 µM in series [3] gave an inhibition of 16%. In addition, the inhibition at 300 µM in series [4] was determined as 60%.

With `CC[C@H]1OC(=O)[C@H](C)[C@@H](O[C@H]2C[C@@](C)(OC)[C@@H](O)[C@H](C)O2)[C@H](C)[C@@H](O[C@@H]2O[C@H](C)C[C@H](N(C)C(C)C)[C@H]2O)[C@](C)(O)C[C@@H](C)[C@H](OCc2cccc(C(=O)NC)c2)[C@H](C)[C@@H](O)[C@]1(C)O`, in series [1], the 50% effective concentration (EC50) came out at 2100 nM. In series [3], this compound displayed an inhibition at 30 µM of 63%. Moreover, 300 µM produced 100% inhibition in series [4].

For `CC[C@H]1OC(=O)[C@H](C)[C@@H](O[C@H]2C[C@@](C)(OC)[C@@H](O)[C@H](C)O2)[C@H](C)[C@@H](O[C@@H]2O[C@H](C)C[C@H](N(C)C(C)C)[C@H]2O)[C@](C)(O)C[C@@H](C)[C@H](OCC(=O)NOC)[C@H](C)[C@@H](O)[C@]1(C)O`, in series [1], the EC50 amounted to 92 nM. Moreover, the inhibition at 30 µM in series [3] came to 33%. Further, in series [4], the inhibition at 300 µM stood at 82%.

Consider `CC[C@H]1OC(=O)[C@H](C)[C@@H](O[C@H]2C[C@@](C)(OC)[C@@H](O)[C@H](C)O2)[C@H](C)[C@@H](O[C@@H]2O[C@H](C)C[C@H](N(C)C)[C@H]2O)[C@](C)(O)C[C@@H](C)C(=O)[C@H](C)[C@@H](O)[C@]1(C)O` [ERYTHROMYCIN], for which the EC50 in series [1] worked out at 1200 nM. Also, the Activity in series [5] was determined as 97%. This compound also gave a minimal inhibitory concentration (MIC) in series [2] of 0.0025 µg/mL (≈ 0.00341 µM).

Consider `CC[C@H]1OC(=O)[C@H](C)[C@@H](O[C@H]2C[C@@](C)(OC)[C@@H](O)[C@H](C)O2)[C@H](C)[C@@H](O[C@@H]2O[C@H](C)C[C@H](N(C)C(C)C)[C@H]2O)[C@](C)(O)C[C@@H](C)[C@H](OCC(=O)Nc2cnccn2)[C@H](C)[C@@H](O)[C@]1(C)O`, for which the EC50 in series [1] turned out to be 69 nM. The minimum inhibitory concentration (MIC) in series [2] worked out at 128 µg/mL (≈ 142 µM). In series [3], this compound showed an inhibition at 30 µM of 40%. In series [4], 300 µM produced 88% inhibition.

With `CC[C@H]1OC(=O)[C@H](C)[C@@H](O[C@H]2C[C@@](C)(OC)[C@@H](O)[C@H](C)O2)[C@H](C)[C@@H](O[C@@H]2O[C@H](C)C[C@H](N(C)C(C)C)[C@H]2O)[C@](C)(O)C[C@@H](C)[C@H](OCc2ccc(C(=O)NC)cc2)[C@H](C)[C@@H](O)[C@]1(C)O`, the EC50 in series [1] came to 1500 nM.
